In ChEMBL document CHEMBL4004806, “Cyclocurcumin, an Antivasoconstrictive Constituent of Curcuma longa (Turmeric)” (J Nat Prod, 2017):

Tests used:
[1] = molecular target: T1, Voltage-gated L-type calcium channel (Rattus norvegicus, UniProt P22002+Q02485+P27732); assay: Irreversible inhibition of 5-HT activated L-type calcium channel-mediated vasoconstriction in Sprague-Dawley rat aortic rings at 15 uM preincubated with aortic rings followed by 5-HT addition and subsequent compound wash out measured after 4 hrs
Procedure, shortened: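 Rat aortic rings in organ baths of Krebs-Ringer solution (pH 7.4, 37 °C, gassed with 95% O2/5% CO2). Rings were pretreated with compound, then contracted with 5-HT (reading I). Buffer was washed out, and 5-HT contraction was re-measured 4 h later (reading II). Isometric tension was recorded and expressed as percent of the 90 mM K+ contraction. Mean ± SEM, ≥3 independent experiments.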

[2] = molecular target: T1, Voltage-gated L-type calcium channel; assay: Inhibition of L-type calcium channel in Sprague-Dawley rat aortic rings assessed as reduction in phenylephrine-induced vasoconstriction preincubated with aortic rings followed by phenylephrine addition
Procedure, shortened: (§1)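 Rat aortic rings in organ baths of Krebs-Ringer (pH 7.4, 95% O2/5% CO2, 37 °C) pretreated with compound. Contraction was then started by cumulative phenylephrine, serotonin or 60 mM K+. Isometric tension recorded by force transducer and expressed as percent of a prior 90 mM K+ contraction. Mean ± SEM, ≥3 independent experiments, ANOVA/Duncan or t test.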

[3] = molecular target: T1, Voltage-gated L-type calcium channel; assay: Inhibition of L-type calcium channel in Sprague-Dawley rat aortic rings assessed as reduction in phenylephrine-induced vasoconstriction at 25 uM preincubated with aortic rings followed by phenylephrine addition; procedure, shortened: as §1
[4] = molecular target: T1, Voltage-gated L-type calcium channel; assay: Inhibition of L-type calcium channel in Sprague-Dawley rat aortic rings assessed as reduction in Bay K8644-induced vasoconstriction preincubated with aortic rings followed by Bay K8644 addition
Procedure, shortened: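 Aortic rings in organ baths (37 °C, 95% O2/5% CO2) pretreated with compound. Contraction was elicited by Bay K8644 (10−6 M) in 15 mM K+ buffer, pH 7.4, containing 0.026 mM EDTA. Tension expressed as percent of a prior 90 mM K+ response. Mean ± SEM, ≥3 independent experiments.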

[5] = molecular target: T1, Voltage-gated L-type calcium channel; assay: Inhibition of L-type calcium channel in Sprague-Dawley rat primary VSMC assessed as reduction in 5-HT-induced calcium influx preincubated for 30 mins followed by 5-HT addition by Fura-2-AM dye based confocal microscopic method
Procedure, shortened: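 Enzymatically isolated rat aortic VSMCs on coverslips pretreated with compound for 30 min. Cells loaded 60 min with 1 μM fura-2/AM in PSS (pH 7.4) with 1% BSA, then superfused with PSS at 2 mL/min at 33 °C. Serotonin-evoked calcium rise imaged by 40× oil-objective fluorescence microscopy. Mean ± SEM, ≥3 experiments.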

[6] = tested on: Aorta; assay: Cytotoxicity against Sprague-Dawley rat aortic rings assessed as non-specific tissue damage at 5 to 25 uM after 30 mins by LDH release assay; type: tissue-based; conditions: 0.5 h
Procedure, shortened: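 Aortic rings exposed to compound for 30 min, then medium aliquots collected. Aliquot incubated in Tris-EDTA-NADH buffer (0.17 mM β-NADH, pH 7.4) for 10 min at 37 °C. Prewarmed 14 mM pyruvate added, and the fall in A340 was followed for 1 min as LDH activity. Mean ± SEM, ≥3 independent experiments.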

[7] = molecular target: T1, Voltage-gated L-type calcium channel; assay: Inhibition of L-type calcium channel in Sprague-Dawley rat aortic rings assessed as reduction in 5-HT-induced vasoconstriction at 5 to 25 uM preincubated with aortic rings followed by 5-HT addition; procedure, shortened: as §1
[8] = molecular target: T1, Voltage-gated L-type calcium channel; assay: Inhibition of L-type calcium channel in endothelium-denuded Sprague-Dawley rat aortic rings assessed as reduction in 5-HT-induced vasoconstriction at 5 to 25 uM preincubated with aortic rings followed by 5-HT addition; procedure, shortened: as §1
[9] = molecular target: T1, Voltage-gated L-type calcium channel; assay: Inhibition of 60 mM K+ activated L-type calcium channel-mediated vasoconstriction in Sprague-Dawley rat aortic rings preincubated followed by 60 mM K+ addition; procedure, shortened: as §1
[10] = molecular target: T1, Voltage-gated L-type calcium channel; assay: Reversible inhibition of 5-HT activated L-type calcium channel-mediated vasoconstriction in Sprague-Dawley rat aortic rings at 25 uM preincubated with aortic rings followed by 5-HT addition and subsequent compound wash out measured after 4 hrs
Procedure, shortened: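 Organ-bath aortic rings (Krebs-Ringer, 37 °C) treated with compound, and a 5-HT contraction recorded. Buffer was washed out and the 5-HT contraction measured again 4 h later. Tension expressed relative to a 90 mM K+ response. Mean ± SEM, ≥3 independent experiments.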

[11] = molecular target: T1, Voltage-gated L-type calcium channel; assay: Inhibition of L-type calcium channel in Sprague-Dawley rat primary VSMC assessed as reduction in 5-HT-induced MLC phosphorylation preincubated for 30 mins followed by 5-HT addition measured after 10 mins by Western blot method
Procedure, shortened: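 Primary VSMCs were released from rat aorta with collagenase and elastase. Cells pretreated with compound for 30 min, then stimulated with 10−5 M serotonin for 10 min. Lysed in RIPA with protease/phosphatase inhibitors, and pMLC and total MLC detected by SDS-PAGE Western blot with chemiluminescent imaging. Mean ± SEM, ≥3 experiments.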

[12] = tested on: Aorta; assay: Cytotoxicity against Sprague-Dawley rat aortic rings assessed as non-specific tissue damage after 24 hrs by TUNEL assay; type: tissue-based
Procedure, shortened: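 Aortic rings kept in MEM with 100 U/mL penicillin and 100 μg/mL streptomycin, exposed to compound or vehicle for 24 h at 37 °C in 95% air/5% CO2. Sections quenched with 0.3% H2O2, digested with 20 μg/mL Proteinase K, TdT-labelled with digoxigenin-dUTP for 1 h at 37 °C. Detection by HRP anti-digoxigenin (30 min, room temperature) and DAB, hematoxylin counterstain. Mean ± SEM, ≥3 independent experiments.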

C[As](O)O
inhibition (INH) [1]: Active

COc1cc(/C=C/C(=O)CC(=O)/C=C/c2ccc(O)c(OC)c2)ccc1O [CURCUMIN]
IC50 [2]: > 100 µM

COc1cc(/C=C/C(=O)CC(=O)/C=C/c2ccc(O)cc2)ccc1O
inhibition (INH) [3]: Active

COc1cc(/C=C/C2=CC(=O)CC(c3ccc(O)c(OC)c3)O2)ccc1O (configuration not stated)
IC50 [2]: 14.9 µM
pA2 [2]: 5.2
inhibition (INH) ([2]; rat): Dose-dependent effect
IC50 [4]: 13.5 µM
inhibition (INH) [5]: Dose-dependent effect
Activity [6]: Non-Toxic
inhibition (INH) [7]: Active
inhibition (INH) [8]: Active
IC50 [9]: 18.5 µM
inhibition (INH) ([9]; rat): Dose-dependent effect
inhibition (INH) [10]: Active
inhibition (INH) [11]: Active
Activity [12]: Non-Toxic
inhibition (INH) [3]: Active
